Measurements published in ChEMBL document CHEMBL1148788 (J Med Chem, 2007).
“And” between values parts separate entries of the source, which are not always exact repeats. Equal entries are not always repeated. The source made the active and inactive calls. The calls are words filed in the database; no cut-off is given here.

How the values were obtained:
[1] = Antagonist activity at human alpha7 nAChR W149Y mutant co-expressed with human Ric3 in tsA201 cells by FMP assay; assay type: functional, cell-based
[2] = Displacement of [3H]methyllycaconitine from chimeric alpha-7nAChR W55A mutant /5HT3A receptor in tsA201 cells; assay type: cell-based, Homo sapiens
Summary of the method: (§1)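 tsA-201 cells transiently transfected with 4 µg WT or mutant α7/5-HT3A chimera and assayed 2 days later. Membranes washed twice at 50000g in 50 mM Tris-HCl pH 7.2. Incubated with 0.5 nM [3H]MLA and compound for 2.5 h at room temperature with shaking; nonspecific binding with 5 mM (S)-nicotine. PEI-soaked GF/C filtration, scintillation counting. Ki derived; duplicate, 3–7 experiments.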

[3] = Antagonist activity at human alpha7nAChR Y93A mutant co-expressed with human Ric3 in tsA201 cells by FMP assay; assay type: functional, cell-based
tsA201 [4] = assay: Displacement of [3H]methyllycaconitine from chimeric alpha-7nAChR W149A mutant/5HT3A receptor in tsA201 cells; assay type: cell-based; details: Homo sapiens; summary of the method: as §1
[5] = Displacement of [3H]methyllycaconitine from chimeric alpha-7nAChR Y195F mutant/5HT3A receptor in tsA201 cells; assay type: cell-based, Homo sapiens; summary of the method: as §1
[6] = Displacement of [3H]methyllycaconitine from chimeric alpha-7nAChR S148A mutant /5HT3A receptor in tsA201 cells; assay type: cell-based, Homo sapiens; summary of the method: as §1
tsA201 [7] = assay: Displacement of [3H]methyllycaconitine from chimeric alpha-7nAChR W55A/Y195A mutant /5HT3A receptor in tsA201 cells; assay type: cell-based; details: Homo sapiens; summary of the method: as §1
[8] = Displacement of [3H]methyllycaconitine from chimeric alpha7nAChR W55Y mutant/5HT3A receptor in tsA201 cells; assay type: cell-based, Homo sapiens; summary of the method: as §1
[9] = target: T1, Neuronal acetylcholine receptor subunit alpha-7 (Homo sapiens, UniProt P36544); assay: Antagonist activity at human alpha-7 nAChR in tsA201 cells coexpressed with Ric3 by FMP assay; assay type: functional, cell-based
Target sequence in this assay (P36544 whole entry): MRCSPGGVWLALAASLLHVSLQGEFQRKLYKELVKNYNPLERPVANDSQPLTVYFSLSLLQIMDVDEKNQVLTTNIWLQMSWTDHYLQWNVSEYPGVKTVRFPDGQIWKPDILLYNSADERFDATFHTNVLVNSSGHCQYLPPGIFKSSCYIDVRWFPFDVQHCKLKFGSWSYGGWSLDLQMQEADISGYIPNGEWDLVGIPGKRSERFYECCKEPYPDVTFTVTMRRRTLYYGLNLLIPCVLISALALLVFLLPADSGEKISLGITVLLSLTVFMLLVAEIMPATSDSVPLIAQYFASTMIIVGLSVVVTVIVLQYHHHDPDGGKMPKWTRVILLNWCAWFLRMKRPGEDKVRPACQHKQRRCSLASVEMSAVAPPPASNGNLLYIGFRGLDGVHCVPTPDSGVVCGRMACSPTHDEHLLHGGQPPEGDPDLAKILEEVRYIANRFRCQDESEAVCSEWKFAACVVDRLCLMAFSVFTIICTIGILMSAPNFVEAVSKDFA

tsA201 [10] = assay: Displacement of [3H]methyllycaconitine from chimeric alpha-7nAChR Y188A mutant/5-HT3A receptor in tsA201 cells; assay type: cell-based; details: Homo sapiens; summary of the method: as §1
[11] = Antagonist activity at human alpha-7 nAChR Y188A mutant coexpressed with human Ric3 in tsA201 cells by FMP assay; assay type: functional, cell-based
cells = assay type: functional, cell-based; details: Homo sapiens, HEK293
[12] = Displacement of [3H]methyllycaconitine from chimeric alpha-7nAChR Y168A mutant/5HT3A receptor in tsA201 cells; assay type: cell-based, Homo sapiens; summary of the method: as §1
[13] = Displacement of [3H]methyllycaconitine from chimeric alpha-7nAChR K145R mutant /5HT3A receptor in tsA201 cells; assay type: cell-based, Homo sapiens; summary of the method: as §1
[14] = target: T1, Neuronal acetylcholine receptor subunit alpha-7; assay: Displacement of [3H]methyllycaconitine from human alpha-7 in tsA201 cells coexpressed with 5HT3A receptor; assay type: cell-based
Target sequence in this assay (P36544 whole entry): as above

[15] = target: T2, 5-hydroxytryptamine receptor 3A (Homo sapiens, UniProt P46098); assay: Antagonist activity at human 5HT3A receptor expressed in HEK293 cells by FMP assay; assay type: functional, cell-based; details: read-out: IC50
T2 sequence (P46098 whole entry): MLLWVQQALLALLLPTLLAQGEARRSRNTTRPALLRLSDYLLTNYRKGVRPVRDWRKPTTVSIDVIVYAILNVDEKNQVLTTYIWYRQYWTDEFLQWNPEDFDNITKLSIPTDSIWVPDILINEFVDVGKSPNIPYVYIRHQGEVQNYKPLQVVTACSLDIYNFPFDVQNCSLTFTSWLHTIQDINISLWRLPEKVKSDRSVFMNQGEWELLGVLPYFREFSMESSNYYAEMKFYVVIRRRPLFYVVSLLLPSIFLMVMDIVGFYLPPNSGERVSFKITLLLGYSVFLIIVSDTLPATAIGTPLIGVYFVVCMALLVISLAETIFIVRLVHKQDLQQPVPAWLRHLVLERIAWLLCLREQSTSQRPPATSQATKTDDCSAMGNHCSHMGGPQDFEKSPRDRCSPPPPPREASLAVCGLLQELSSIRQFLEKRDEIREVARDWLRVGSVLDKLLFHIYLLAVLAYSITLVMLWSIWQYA

[16] = Displacement of [3H]methyllycaconitine from chimeric alpha-7nAChR N107A mutant/5HT3A receptor in tsA201 cells; assay type: cell-based, Homo sapiens; summary of the method: as §1
[17] = Displacement of [3H]methyllycaconitine from chimeric alpha-7nAChR D197A mutant/5HT3A receptor in tsA201 cells; assay type: cell-based, Homo sapiens; summary of the method: as §1
[18] = target: T3, Neuronal acetylcholine receptor; alpha3/beta4 (Rattus norvegicus, UniProt P04757+P12392); assay: Antagonist activity at rat alpha3beta4 nAChR expressed in HEK293 cells by FMP assay; assay type: functional, cell-based, Homo sapiens; details: read-out: IC50
[19] = Antagonist activity at human alpha-7 nAChR Y195A mutant coexpressed with human Ric3 in tsA201 cells by FMP assay; assay type: functional, cell-based
tsA201 [20] = assay: Displacement of [3H]methyllycaconitine from chimeric alpha-7nAChR Y93A mutant/5HT3A receptor in tsA201 cells; assay type: cell-based; details: Homo sapiens; summary of the method: as §1
[21] = Displacement of [3H]methyllycaconitine from chimeric alpha-7nAChR S150A mutant/5HT3A receptor in tsA201 cells; assay type: cell-based, Homo sapiens; summary of the method: as §1
[22] = Displacement of [3H]methyllycaconitine from chimeric alpha7nAChR R79A mutant/5HT3A receptor R79A mutant in tsA201 cells; assay type: cell-based, Homo sapiens; summary of the method: as §1
[23] = target: T2, 5-hydroxytryptamine receptor 3A; assay: Displacement of [3H]GR65630 from human 5HT3A receptor in HEK293 cells; assay type: cell-based
[24] = Displacement of [3H]methyllycaconitine from chimeric alpha7nAChR Y195A mutant/5HT3A receptor in tsA201 cells; assay type: cell-based, Homo sapiens; summary of the method: as §1
[25] = target: T3, Neuronal acetylcholine receptor; alpha3/beta4; assay: Displacement of [3H]epibatidine from recombinant rat alpha-3-beta-4 nAChr in HEK293 cell line; assay type: cell-based
[26] = target: Neuronal acetylcholine receptor; alpha4/beta4 (Rattus norvegicus, UniProt P09483+P12392); assay: Displacement of [3H]epibatidine from recombinant rat alpha-4-beta-4 nAChr in HEK293 cell line; assay type: cell-based
[27] = target: Neuronal acetylcholine receptor; alpha4/beta2 (Rattus norvegicus, UniProt P09483+P12390); assay: Displacement of [3H]epibatidine from rat recombinant alpha-4-beta-2 nAChR in HEK293 cell line; assay type: cell-based
[28] = target: T1, Neuronal acetylcholine receptor subunit alpha-7
Target sequence in this assay (P36544 whole entry): as the sequence (P36544 whole entry) above

[29] = Displacement of [3H]methyllycaconitine from chimeric alpha7nAChR K145A mutant/5HT3A receptor in tsA201 cells; assay type: cell-based, Homo sapiens; summary of the method: as §1
[30] = target: T1, Neuronal acetylcholine receptor subunit alpha-7; assay: Displacement of [3H]methyllycaconitine from alpha7 nAChR in tsA201 cells co-expressed with Ric3; assay type: cell-based
Target sequence in this assay (P36544 whole entry): as the sequence (P36544 whole entry) above

tsA201 [31] = assay: Displacement of [3H]methyllycaconitine from chimeric alpha-7nAChR W149Y mutant/5HT3A receptor W149Y mutant in tsA201 cells; assay type: cell-based; details: Homo sapiens; summary of the method: as §1
[32] = target: T1, Neuronal acetylcholine receptor subunit alpha-7; assay: Displacement of [3H]methyllycaconitine from chimeric alpha7nAChR/5HT3A in tsA201 cells; assay type: cell-based
Target sequence in this assay (P36544 23-502 limits assumed): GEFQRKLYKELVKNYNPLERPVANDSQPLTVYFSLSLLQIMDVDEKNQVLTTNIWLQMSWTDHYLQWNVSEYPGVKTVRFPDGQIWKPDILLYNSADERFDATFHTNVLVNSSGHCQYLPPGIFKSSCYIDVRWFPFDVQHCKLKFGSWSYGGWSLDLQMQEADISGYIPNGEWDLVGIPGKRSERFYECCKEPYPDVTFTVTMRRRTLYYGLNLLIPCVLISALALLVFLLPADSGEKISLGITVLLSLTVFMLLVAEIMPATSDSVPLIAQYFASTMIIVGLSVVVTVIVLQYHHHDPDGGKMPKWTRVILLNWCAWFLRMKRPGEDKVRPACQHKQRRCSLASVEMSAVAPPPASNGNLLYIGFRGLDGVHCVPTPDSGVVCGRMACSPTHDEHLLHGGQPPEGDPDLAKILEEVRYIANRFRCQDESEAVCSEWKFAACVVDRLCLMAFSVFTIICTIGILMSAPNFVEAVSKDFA

[33] = target: T4, Glycine receptor subunit alpha-1 (Homo sapiens, UniProt P23415); assay: Antagonist activity at human glycine alpha-1 receptor in HEK293 cells by FMP assay; assay type: functional, cell-based
T4 sequence (P23415 whole entry): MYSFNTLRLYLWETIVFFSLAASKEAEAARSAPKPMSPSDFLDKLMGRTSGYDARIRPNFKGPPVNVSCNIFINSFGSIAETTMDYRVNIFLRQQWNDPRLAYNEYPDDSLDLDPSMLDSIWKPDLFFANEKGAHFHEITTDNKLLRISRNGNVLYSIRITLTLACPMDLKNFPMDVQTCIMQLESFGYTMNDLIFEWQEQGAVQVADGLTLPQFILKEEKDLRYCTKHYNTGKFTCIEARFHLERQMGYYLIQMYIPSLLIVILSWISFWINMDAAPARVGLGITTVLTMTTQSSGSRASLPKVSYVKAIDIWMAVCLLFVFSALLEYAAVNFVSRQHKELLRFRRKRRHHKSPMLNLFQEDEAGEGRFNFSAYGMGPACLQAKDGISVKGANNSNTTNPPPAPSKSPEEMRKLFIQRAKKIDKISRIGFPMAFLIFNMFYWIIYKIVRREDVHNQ

T3 sequence (P04757 whole entry): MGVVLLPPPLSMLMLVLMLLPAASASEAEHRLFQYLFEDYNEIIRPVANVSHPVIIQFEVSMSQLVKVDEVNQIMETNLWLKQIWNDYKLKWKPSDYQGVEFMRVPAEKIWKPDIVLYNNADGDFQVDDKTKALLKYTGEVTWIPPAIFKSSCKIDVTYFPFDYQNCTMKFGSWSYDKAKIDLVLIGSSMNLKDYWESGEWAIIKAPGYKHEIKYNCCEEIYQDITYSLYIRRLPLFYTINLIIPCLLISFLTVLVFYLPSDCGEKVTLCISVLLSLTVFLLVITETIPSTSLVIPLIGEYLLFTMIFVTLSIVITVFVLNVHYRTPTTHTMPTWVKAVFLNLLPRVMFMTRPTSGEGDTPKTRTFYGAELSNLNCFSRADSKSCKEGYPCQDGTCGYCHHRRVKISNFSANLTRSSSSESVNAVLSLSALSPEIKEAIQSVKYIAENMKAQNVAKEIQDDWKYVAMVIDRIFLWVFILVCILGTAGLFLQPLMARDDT
T3 sequence (P12392 whole entry): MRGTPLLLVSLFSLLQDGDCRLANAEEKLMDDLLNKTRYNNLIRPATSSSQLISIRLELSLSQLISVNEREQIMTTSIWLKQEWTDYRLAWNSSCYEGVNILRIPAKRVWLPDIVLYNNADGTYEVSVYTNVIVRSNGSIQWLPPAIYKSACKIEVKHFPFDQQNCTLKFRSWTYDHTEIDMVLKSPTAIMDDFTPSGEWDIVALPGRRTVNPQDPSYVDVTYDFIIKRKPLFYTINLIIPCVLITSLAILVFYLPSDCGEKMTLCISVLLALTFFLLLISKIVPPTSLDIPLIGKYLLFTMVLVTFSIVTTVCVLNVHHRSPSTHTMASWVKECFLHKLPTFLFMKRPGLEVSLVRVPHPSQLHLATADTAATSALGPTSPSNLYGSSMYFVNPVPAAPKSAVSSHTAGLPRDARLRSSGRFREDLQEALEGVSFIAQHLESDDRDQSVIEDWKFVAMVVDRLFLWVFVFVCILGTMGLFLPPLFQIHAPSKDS
Neuronal acetylcholine receptor; alpha4/beta2, sequence (P09483 whole entry): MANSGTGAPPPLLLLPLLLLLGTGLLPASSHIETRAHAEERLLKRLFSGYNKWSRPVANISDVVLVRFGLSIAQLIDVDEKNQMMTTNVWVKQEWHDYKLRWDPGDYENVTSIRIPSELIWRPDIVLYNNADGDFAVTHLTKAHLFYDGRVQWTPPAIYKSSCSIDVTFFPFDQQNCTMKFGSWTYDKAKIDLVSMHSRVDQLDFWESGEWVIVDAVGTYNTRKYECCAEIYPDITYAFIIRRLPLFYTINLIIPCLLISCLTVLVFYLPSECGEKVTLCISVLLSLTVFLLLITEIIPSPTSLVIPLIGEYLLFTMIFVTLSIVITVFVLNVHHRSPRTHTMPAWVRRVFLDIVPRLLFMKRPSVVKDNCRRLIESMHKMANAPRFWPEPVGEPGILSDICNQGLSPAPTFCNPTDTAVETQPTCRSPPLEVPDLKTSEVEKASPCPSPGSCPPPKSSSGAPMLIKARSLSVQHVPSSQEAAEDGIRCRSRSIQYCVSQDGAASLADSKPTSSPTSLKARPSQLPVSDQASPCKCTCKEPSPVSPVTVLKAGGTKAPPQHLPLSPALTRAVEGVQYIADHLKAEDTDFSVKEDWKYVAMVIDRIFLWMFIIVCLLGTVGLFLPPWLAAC
Neuronal acetylcholine receptor; alpha4/beta2, sequence (P12390 whole entry): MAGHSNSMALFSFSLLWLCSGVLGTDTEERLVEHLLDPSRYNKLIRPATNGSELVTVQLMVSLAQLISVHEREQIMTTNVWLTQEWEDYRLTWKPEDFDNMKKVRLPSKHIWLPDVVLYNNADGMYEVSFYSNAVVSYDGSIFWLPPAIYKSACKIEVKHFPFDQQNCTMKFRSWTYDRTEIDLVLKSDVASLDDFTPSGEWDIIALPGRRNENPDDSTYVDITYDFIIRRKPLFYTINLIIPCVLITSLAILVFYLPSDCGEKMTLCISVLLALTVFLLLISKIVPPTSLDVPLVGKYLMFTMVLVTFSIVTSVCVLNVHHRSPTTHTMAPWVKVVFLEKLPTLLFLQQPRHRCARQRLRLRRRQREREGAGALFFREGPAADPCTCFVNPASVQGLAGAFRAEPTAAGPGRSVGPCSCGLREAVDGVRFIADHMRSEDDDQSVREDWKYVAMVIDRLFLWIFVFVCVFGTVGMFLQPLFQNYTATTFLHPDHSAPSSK
Neuronal acetylcholine receptor; alpha4/beta4, sequence (P09483 whole entry): as the sequence (P09483 whole entry) above
Neuronal acetylcholine receptor; alpha4/beta4, sequence (P12392 whole entry): as the sequence (P12392 whole entry) above

C1=CC([N+]23CC[C@@H]4[C@@H]5[C@@H]6[C@@H](OCC=C(C2)[C@@H]6C[C@@H]43)N2c3ccccc3[C@@]34CC[N+]6(C7C=CCCC7)CC7=CCO[C@H]([C@@H]([C@H]23)[C@H]7C[C@@H]46)N5c2ccccc2)CCC1.[Br-].[Br-] (stereo partly drawn)
IC50 ([1]; read-out: IC50): 2900 nM
IC50 ([1]; read-out: pIC50 (converted)): 2880 nM
Ki [2]: 1200 nM
pKi [2]: 5.93
IC50 ([3]; read-out: IC50): 3700 nM
IC50 ([3]; read-out: pIC50 (converted)): 3720 nM
Activity (tsA201 [4]): inactive
Ki [5]: 1300 nM
pKi [5]: 5.89
Ki [6]: 400 nM
pKi [6]: 6.4
Activity (tsA201 [7]): inactive
Ki [8]: 560 nM
pKi [8]: 6.25
IC50 ([9]; read-out: IC50): 3000 nM
IC50 ([9]; read-out: pIC50 (converted)): 3020 nM
Activity (tsA201 [10]): inactive
IC50 ([11]; read-out: IC50): 5300 nM
IC50 ([11]; read-out: pIC50 (converted)): 5130 nM
IC50 (cells; read-out: IC50): > 100000 nM
IC50 (cells; read-out: pIC50 (converted)): > 100000 nM
Ki [12]: 1100 nM
pKi [12]: 5.96
Ki [13]: 660 nM
pKi [13]: 6.18
Ki ([14]; read-out: Ki): 720 nM
Ki ([14]; read-out: pKi (converted)): 794 nM
IC50 [15]: 4400 nM
Ki [16]: 724 nM
pKi [16]: 6.14
Ki [17]: 1500 nM
pKi [17]: 5.83
IC50 [18]: 30000 nM
IC50 ([19]; read-out: IC50): 3300 nM
IC50 ([19]; read-out: pIC50 (converted)): 3310 nM
Activity (tsA201 [20]): inactive
Ki [21]: 550 nM
pKi [21]: 6.26
Ki [22]: 1300 nM
pKi [22]: 5.89
Ki [23]: 2700 nM
Ki [24]: 4900 nM
pKi [24]: 5.31
Ki [25]: 30000 nM
Ki [26]: > 100000 nM
pKi ([26]; hek293): < 4
pKi ([27]; hek293): < 4
Ki ([27]; read-out: Ki): > 100000 nM
IC50 [28]: 3000 nM and 2950 nM
Ki [29]: 320 nM
pKi [29]: 6.5
Ki ([30]; read-out: Ki): 590 nM
Ki ([30]; read-out: pKi (converted)): 631 nM
Activity (tsA201 [31]): inactive
Ki [32]: 840 nM
pKi [32]: 6.07
IC50 [33]: > 100000 nM
pIC50 ([33]; hek293): < 4
